# Sampled rows, rich in hits. Any-hit rate of the full collection: about 2.2%.
# Apaf-1 inh: inhibitors of human Apaf-1 apoptosome. O14727. reconstituted apoptosome caspase-3 activity, DEVD-Rh110 fluorescence. inhibition, % at 20 µM. 330,000 compounds, 0.71% hits. AID 489030; active means inhibition of at least 40% at 20 µM;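 further: plate controls were DMSO wells for no effect and DEVD-CHO caspase inhibitor wells for full effect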
#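 Material: reconstituted apoptosome with Apaf-1, cytochrome c, caspase-9, procaspase-3, dATP / Buffer or medium: pH 7.5 Hepes buffer with CHAPS, BSA, DTT / Also added: cytochrome c with DEVD-Rh110 / Schedule: compound with Apaf-1, dATP, procaspase-3 30 min, then 50 min reaction, room temperature / Technique: rhodamine 110 fluorescence at Ex 480/Em 540 nm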
# GSTO1 counter: blocks human GSTO1 in RBBP9 counter-screen; recombinant GSTO1, activity-based probe fluorescence polarization; P78417; AID 1974; inhibition, % at 5.96 µM; 300,000 compounds, 1.1% hits;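 active means inhibition above the campaign mean inhibition plus 3 SD, cut at about 35% in these data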;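 further: 0% = GSTO1-1 with DMSO and 100% = wells lacking GSTO1-1 enzyme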
# PAD4 FP inh: inhibitors of human PAD4; Q9UM07; recombinant PAD4, RCA probe fluorescence polarization; inhibition, % at 6.36 µM; 330,000 compounds, 0.41% hits; AID 485272;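 active means percent inhibition above a cutoff equal to the mean of all tested compounds plus 3 SD, cut at about 15% in these data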;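 further: 0% = PAD4 with RCA probe and DMSO and 100% = probe without PAD4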
# UBC9 SUMO inh: blocks human SUMOylation mediated by UBC9; HTRF SUMOylation assay, SAE1/SAE2 + UBC9, in vitro; inhibition, % at 35 µM; 290,000 compounds, 0.36% hits; AID 2006; in the data active means inhibition above about 50%, passing the limit was not always enough
# Rin1 Abl inh: human Rin1-Abl interaction inhibition; P00519+Q13671; TR-FRET Rin1/Abl binding, biochemical; inhibition, % at 7.35 µM; 360,000 compounds, 0.4% hits; in the data active means inhibition above about 5%, passing the limit was not always enough
# UBC13 inh: inhibitors of human UBC13 polyubiquitin chain formation. P61088. TR-FRET. inhibition, % at 20 µM. 330,000 compounds, 0.47% hits. AID 485273; in the data active means inhibition above about 45%, passing the limit was not always enough
# GSTO1 confirm: confirmation of human GSTO1 inhibitors. shares compounds with GSTO1 counter. 2,400 compounds, 54% hits. inhibition, % at 5.96 µM. recombinant GSTO1, probe fluorescence polarization;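 active means inhibition above the primary screen's cutoff, its mean inhibition plus 3 SD, cut at about 35% in these data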;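 further: loss of polarization as inhibitors block binding of rhodamine sulfonate ester activity probe; 0% = GSTO1 with DMSO and 100% = wells lacking GSTO1 enzyme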
# PAD4 FP conf: confirmation of human PAD4 inhibitors; shares compounds with PAD4 FP inh; 1,200 compounds, 28% hits; recombinant PAD4, RCA probe fluorescence polarization; inhibition, % at 6.36 µM;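 active means mean inhibition across replicates above the hit cutoff set by the earlier primary screen, cut at about 15% in these data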;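 further: inhibitors block active-site labeling by the probe so polarization falls; 0% = PAD4 with probe and DMSO and 100% = probe without PAD4 enzyme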
# Apaf-1 inh conf: confirmation of Apaf-1 inhibitors; shares compounds with Apaf-1 inh; inhibition, % at 20 µM; 1,800 compounds, 25% hits; reconstituted apoptosome, caspase-3 DEVD-Rh110 fluorescence;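 active means mean inhibition of at least 40% at 20 µM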;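 further: plate controls were DMSO wells for no effect and DEVD-CHO caspase inhibitor control wells for full effect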
# Rh110 interf inh: Rh110 signal interference in Apaf-1 inhibitor counter-screen; shares compounds with Apaf-1 inh; Rh110 fluorescence interference, quenched caspase reaction; activation (fluorescence interference), % at 20 µM; 1,800 tested, under 10 active;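 active means signal rise of 40% or more at 20 µM, treated as a fluorescence artifact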
# Fluor interf inh: Apaf-1 inhibitor counter-screen fluorescence artifact; fluorescence interference counterscreen, Apaf-1 assay format; shares compounds with Apaf-1 inh; 460 tested, under 10 active; IC50, µM; call rule not given here
# Numbers without * were called inactive; x = not tested or not shown.
SMILES,Apaf-1 inh,GSTO1 counter,PAD4 FP inh,UBC9 SUMO inh,Rin1 Abl inh,UBC13 inh,GSTO1 confirm,PAD4 FP conf,Apaf-1 inh conf,Rh110 interf inh,Fluor interf inh
COc1cc2c(cc1OC)C(=O)CCC2,x,x,x,x,1,x,x,x,x,x,x
COc1cc(/C=C2\C(=O)N(c3ccc(NC(C)=O)cc3)N=C2c2ccccc2)ccc1O,39,76*,62*,35,0,-171,27,5,x,x,x
COc1cccc(C(C[N+](=O)[O-])c2c(C)[nH]n(-c3ccccc3)c2=O)c1 (centres undefined),97*,81*,35*,97*,3,-23,4,-1,16,-7,x
COc1cccc(/C=N/Nc2nnc(C)n2N)c1O,3,41*,39*,4,4,-10,1,0,x,x,x
NC(=O)CC(NC(=O)Cc1ccc(Br)cc1)c1ccc(N2CCN(c3ccc(F)cc3)CC2)c([N+](=O)[O-])c1 (centres undefined),6,1,-2,16,1,-1,x,x,x,x,x
CCN(CC)c1ccc(N=Cc2ccc([N+](=O)[O-])o2)cc1,56*,73*,8,-57,3,-129,10,x,27,10,x
COc1cccc(CNc2nc3cc(-c4ccc(OC)cc4C)sc3c(=O)n2C)c1,x,x,x,x,-9,x,x,x,x,x,x
CC1=NN(c2ccc(Br)cc2)C(=O)/C1=C/c1cccs1,96*,45*,12,59,2,-24,17,x,19,0,x
C=CCN(CC=C)Cc1c(O)ccc2c1oc(=O)c1ccccc12,47*,55*,0,x,-6,25,29,x,41*,3,>100
CSCCC(NC(=O)c1ccccc1Cl)C(=O)OCC(=O)N1CCCC1=O (centres undefined),1,3,-1,x,-3,-5,x,x,x,x,x
CSc1ccc(/C=N/Nc2nc(C)cc(=O)[nH]2)cc1,20,-9,2,0,1,-17,x,x,x,x,x
O=C(NCCS(=O)(=O)N1CCN(c2ccccc2F)CC1)c1ccc2c(c1)OCO2,0,-2,1,x,1,4,x,x,x,x,x
CN(C)c1ncc(C2=C(Cl)C(=O)C(N3CCCC3)=C(Cl)C2=O)s1,83*,88*,7,x,11*,-57,81*,x,42*,3,>100
CCOc1cc(CNc2ccc(N3CCCC3)cc2)cc(Cl)c1OC,55*,70*,-3,22,6,-19,70*,x,51*,9,>100
Cn1c(=O)c(N)c2c3c(c(Br)ccc31)C(=O)c1ccccc1-2,22,29,106*,20,-6,-77,x,126*,x,x,x
CNc1ncnc2c1ncn2[C@H]1CN(Cc2ccco2)C[C@@H](CO)O1,x,x,x,x,1,x,x,x,x,x,x
Cc1cn([C@H]2C[C@H](O)[C@@H](CCC(=O)NCC3CCCO3)O2)c(=O)[nH]c1=O (some centres undefined),x,x,x,x,0,x,x,x,x,x,x
COc1ccc(NC(=S)Nc2ccc3nsnc3c2)cc1,97*,86*,68*,97,0,-48,80*,-4,97*,16,>100
COC(=O)[C@H]1C[C@@]2(O)CN(S(=O)(=O)c3ccc(C)cc3)C[C@@]2(OC(=O)Nc2cccs2)C[C@H]1C(=O)OC,x,x,x,x,-2,x,x,x,x,x,x
